Data from ChEMBL document CHEMBL3862016 (Bioorg Med Chem Lett, 2016).
pIC50: −log10 of the molar value.

Legend:
[1] = molecular target: Histone deacetylase 2 (Homo sapiens, UniProt Q92769); assay: Inhibition of HDAC2 (unknown origin) assessed as inhibition of fluorogenic peptide deacetylation
[2] = AUClast in mouse at 2 mg/kg, iv by HPLC-MS analysis; assay type: ADME, organism-based; design: dose 2 mg/kg, route intravenous, time 0 - last; conditions: in vivo
Outline: (§1)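 Mice dosed iv at 2 mg/kg, or ip or sc at 10 mg/kg. Plasma concentration–time profiles were obtained by sparse sampling with N = 3 per time-point. Parameters (Cmax, Tmax, AUClast, terminal t1/2, CL, Vz, bioavailability) were derived by noncompartmental analysis.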

[3] = Tmax in mouse at 10 mg/kg, sc by HPLC-MS analysis; assay type: ADME, organism-based; conditions: in vivo; outline: as §1
[4] = molecular target: T1, Androgen receptor (Homo sapiens, UniProt P10275); assay: Displacement of [3H]mibolerone from androgen receptor (unknown origin) in membranes after 24 hrs by HAP adsorption assay
T1 sequence (P10275 whole entry): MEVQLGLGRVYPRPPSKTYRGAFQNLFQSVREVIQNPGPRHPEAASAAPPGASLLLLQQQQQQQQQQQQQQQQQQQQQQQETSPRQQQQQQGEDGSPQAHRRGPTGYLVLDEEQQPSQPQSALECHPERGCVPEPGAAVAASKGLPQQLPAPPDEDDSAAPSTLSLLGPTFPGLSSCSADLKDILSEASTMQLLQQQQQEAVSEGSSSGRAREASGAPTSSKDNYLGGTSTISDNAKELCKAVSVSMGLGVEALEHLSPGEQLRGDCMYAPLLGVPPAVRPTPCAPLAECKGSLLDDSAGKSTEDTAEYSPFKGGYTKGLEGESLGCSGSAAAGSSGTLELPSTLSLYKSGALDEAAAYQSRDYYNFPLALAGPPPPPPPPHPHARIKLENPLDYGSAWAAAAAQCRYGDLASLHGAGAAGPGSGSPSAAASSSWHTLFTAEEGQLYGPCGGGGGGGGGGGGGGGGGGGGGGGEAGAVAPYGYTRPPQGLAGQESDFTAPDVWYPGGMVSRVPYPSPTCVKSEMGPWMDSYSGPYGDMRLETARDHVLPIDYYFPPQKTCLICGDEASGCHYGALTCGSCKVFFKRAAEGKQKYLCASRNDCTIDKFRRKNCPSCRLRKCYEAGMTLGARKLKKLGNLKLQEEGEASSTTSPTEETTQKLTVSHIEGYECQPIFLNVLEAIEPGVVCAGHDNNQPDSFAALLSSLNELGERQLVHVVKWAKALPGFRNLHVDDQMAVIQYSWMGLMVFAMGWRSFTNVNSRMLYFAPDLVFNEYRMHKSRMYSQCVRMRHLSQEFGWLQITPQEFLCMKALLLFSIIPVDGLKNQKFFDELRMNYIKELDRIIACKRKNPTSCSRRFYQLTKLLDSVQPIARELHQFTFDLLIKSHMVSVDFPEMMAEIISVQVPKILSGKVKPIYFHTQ

[5] = molecular target: Histone deacetylase 3 (Homo sapiens, UniProt O15379); assay: Inhibition of HDAC3 (unknown origin) assessed as inhibition of fluorogenic peptide deacetylation
Chain of Histone deacetylase 3 (O15379 whole entry): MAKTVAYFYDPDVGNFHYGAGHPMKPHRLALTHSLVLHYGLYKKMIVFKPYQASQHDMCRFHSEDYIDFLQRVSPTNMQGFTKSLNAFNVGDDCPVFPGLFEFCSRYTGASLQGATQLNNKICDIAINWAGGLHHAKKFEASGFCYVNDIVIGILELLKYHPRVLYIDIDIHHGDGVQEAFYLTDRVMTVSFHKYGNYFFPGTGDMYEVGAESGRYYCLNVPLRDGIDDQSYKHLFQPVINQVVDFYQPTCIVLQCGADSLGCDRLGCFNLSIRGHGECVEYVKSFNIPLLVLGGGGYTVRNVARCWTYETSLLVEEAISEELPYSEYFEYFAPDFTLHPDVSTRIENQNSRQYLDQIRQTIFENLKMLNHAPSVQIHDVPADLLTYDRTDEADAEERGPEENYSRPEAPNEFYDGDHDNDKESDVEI

[6] = Bioavailability in mouse at 10 mg/kg, ip by HPLC-MS analysis; assay type: ADME, organism-based; conditions: in vivo; outline: as §1
[7] = Cmax in mouse at 10 mg/kg, sc by HPLC-MS analysis; assay type: ADME, organism-based; design: dose 10 mg/kg, route subcutaneous; conditions: in vivo; outline: as §1
[8] = Terminal half life in mouse at 10 mg/kg, ip by HPLC-MS analysis; assay type: ADME, organism-based; conditions: in vivo, read-out: beta t1/2 (converted); outline: as §1
[9] = Cmax in mouse at 2 mg/kg, iv by HPLC-MS analysis; assay type: ADME, organism-based; design: dose 2 mg/kg, route intravenous; conditions: in vivo; outline: as §1
[10] = Metabolic stability in human liver microsomes assessed as compound remaining at 1 uM measured after 30 mins in presence of NADPH by LC-MS/MS analysis; assay type: ADME; conditions: read-out: Stability
[11] = AUClast in mouse at 10 mg/kg, sc by HPLC-MS analysis; assay type: ADME, organism-based; design: dose 10 mg/kg, time 0 - last, route subcutaneous; conditions: in vivo; outline: as §1
[12] = Metabolic stability in mouse liver microsomes assessed as compound remaining at 1 uM measured after 30 mins in presence of NADPH by LC-MS/MS analysis; assay type: ADME; conditions: read-out: Stability
[13] = Tmax in mouse at 2 mg/kg, iv by HPLC-MS analysis; assay type: ADME, organism-based; conditions: in vivo; outline: as §1
[14] = Terminal half life in mouse at 10 mg/kg, sc by HPLC-MS analysis; assay type: ADME, organism-based; conditions: in vivo, read-out: beta t1/2 (converted); outline: as §1
[15] = tested on: UGT; assay: Metabolic stability in mouse liver microsomes assessed as UGT-mediated glucuronidation of compound by measuring parent compound remaining at 5 uM after 30 mins in presence of UDPGA by LC-MS/MS analysis; assay type: ADME; conditions: read-out: Stability
[16] = Tmax in mouse at 10 mg/kg, ip by HPLC-MS analysis; assay type: ADME, organism-based; conditions: in vivo; outline: as §1
[17] = Bioavailability in mouse at 10 mg/kg, sc by HPLC-MS analysis; assay type: ADME, organism-based; conditions: in vivo; outline: as §1
[18] = tested on: UGT; assay: Metabolic stability in human liver microsomes assessed as UGT-mediated glucuronidation of compound by measuring parent compound remaining at 5 uM after 30 mins in presence of UDPGA by LC-MS/MS analysis; assay type: ADME; conditions: read-out: Stability
[19] = Apparent volume of distribution in mouse at 2 mg/kg, iv by HPLC-MS analysis; assay type: ADME, organism-based; conditions: in vivo, read-out: Vz; outline: as §1
[20] = Cmax in mouse at 10 mg/kg, ip by HPLC-MS analysis; assay type: ADME, organism-based; design: dose 10 mg/kg, route intraperitoneal; conditions: in vivo; outline: as §1
[21] = molecular target: T2, Protein deacetylase HDAC6 (Homo sapiens, UniProt Q9UBN7); assay: Inhibition of HDAC6 (unknown origin) assessed as inhibition of fluorogenic peptide deacetylation
T2 sequence (Q9UBN7 whole entry): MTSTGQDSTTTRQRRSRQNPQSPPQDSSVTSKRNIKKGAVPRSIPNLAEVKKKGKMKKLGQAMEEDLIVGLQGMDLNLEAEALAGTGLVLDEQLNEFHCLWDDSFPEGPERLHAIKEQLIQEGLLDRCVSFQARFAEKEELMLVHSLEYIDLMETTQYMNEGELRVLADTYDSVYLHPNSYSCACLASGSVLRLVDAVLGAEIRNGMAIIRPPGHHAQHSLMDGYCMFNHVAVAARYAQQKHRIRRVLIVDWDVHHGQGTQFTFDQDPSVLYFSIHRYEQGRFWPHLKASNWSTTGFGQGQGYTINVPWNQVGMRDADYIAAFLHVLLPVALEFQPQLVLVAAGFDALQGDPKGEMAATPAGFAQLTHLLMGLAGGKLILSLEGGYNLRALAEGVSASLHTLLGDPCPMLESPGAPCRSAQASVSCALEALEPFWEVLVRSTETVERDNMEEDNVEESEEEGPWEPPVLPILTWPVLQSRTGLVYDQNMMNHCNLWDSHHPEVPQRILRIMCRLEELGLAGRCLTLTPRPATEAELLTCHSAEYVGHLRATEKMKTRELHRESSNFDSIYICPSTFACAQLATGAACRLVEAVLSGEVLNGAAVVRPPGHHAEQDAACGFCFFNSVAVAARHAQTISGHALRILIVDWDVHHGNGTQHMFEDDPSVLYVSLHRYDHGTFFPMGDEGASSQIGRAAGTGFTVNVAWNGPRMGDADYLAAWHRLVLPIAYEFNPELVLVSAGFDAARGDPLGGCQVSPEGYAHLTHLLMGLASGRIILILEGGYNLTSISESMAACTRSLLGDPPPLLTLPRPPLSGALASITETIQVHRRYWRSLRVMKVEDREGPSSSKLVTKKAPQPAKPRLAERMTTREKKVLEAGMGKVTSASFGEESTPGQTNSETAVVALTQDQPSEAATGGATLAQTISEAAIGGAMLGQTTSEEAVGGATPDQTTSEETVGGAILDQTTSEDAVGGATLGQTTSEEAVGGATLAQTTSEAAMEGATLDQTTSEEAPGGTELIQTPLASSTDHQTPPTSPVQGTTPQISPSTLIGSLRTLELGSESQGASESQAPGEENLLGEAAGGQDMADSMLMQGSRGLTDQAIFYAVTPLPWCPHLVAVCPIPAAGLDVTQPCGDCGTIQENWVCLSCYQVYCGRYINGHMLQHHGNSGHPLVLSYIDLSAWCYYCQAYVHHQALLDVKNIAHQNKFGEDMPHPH

[22] = Clearance in mouse at 2 mg/kg, iv by HPLC-MS analysis; assay type: ADME, organism-based; conditions: in vivo; outline: as §1
[23] = molecular target: Histone deacetylase 1 (Homo sapiens, UniProt Q13547); assay: Inhibition of HDAC1 (unknown origin) assessed as inhibition of fluorogenic peptide deacetylation
Chain of Histone deacetylase 1 (Q13547 whole entry): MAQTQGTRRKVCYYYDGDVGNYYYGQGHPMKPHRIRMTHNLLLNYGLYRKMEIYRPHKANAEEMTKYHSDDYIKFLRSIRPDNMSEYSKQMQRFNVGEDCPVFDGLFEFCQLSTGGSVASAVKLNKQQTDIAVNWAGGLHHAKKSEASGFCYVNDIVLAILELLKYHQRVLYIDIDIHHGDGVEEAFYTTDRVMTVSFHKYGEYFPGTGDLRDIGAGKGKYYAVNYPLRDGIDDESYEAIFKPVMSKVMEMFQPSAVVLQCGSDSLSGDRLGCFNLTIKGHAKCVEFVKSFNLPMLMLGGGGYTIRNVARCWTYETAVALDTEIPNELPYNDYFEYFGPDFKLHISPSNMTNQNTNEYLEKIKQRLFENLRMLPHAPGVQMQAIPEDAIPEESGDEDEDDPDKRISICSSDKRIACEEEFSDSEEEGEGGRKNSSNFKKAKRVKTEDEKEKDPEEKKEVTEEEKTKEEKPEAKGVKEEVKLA

[24] = Terminal half life in mouse at 2 mg/kg, iv by HPLC-MS analysis; assay type: ADME, organism-based; conditions: in vivo, read-out: beta t1/2 (converted); outline: as §1
[25] = AUClast in mouse at 10 mg/kg, ip by HPLC-MS analysis; assay type: ADME, organism-based; design: dose 10 mg/kg, time 0 - last, route intraperitoneal; conditions: in vivo; outline: as §1

Chain of Histone deacetylase 2 (Q92769 whole entry): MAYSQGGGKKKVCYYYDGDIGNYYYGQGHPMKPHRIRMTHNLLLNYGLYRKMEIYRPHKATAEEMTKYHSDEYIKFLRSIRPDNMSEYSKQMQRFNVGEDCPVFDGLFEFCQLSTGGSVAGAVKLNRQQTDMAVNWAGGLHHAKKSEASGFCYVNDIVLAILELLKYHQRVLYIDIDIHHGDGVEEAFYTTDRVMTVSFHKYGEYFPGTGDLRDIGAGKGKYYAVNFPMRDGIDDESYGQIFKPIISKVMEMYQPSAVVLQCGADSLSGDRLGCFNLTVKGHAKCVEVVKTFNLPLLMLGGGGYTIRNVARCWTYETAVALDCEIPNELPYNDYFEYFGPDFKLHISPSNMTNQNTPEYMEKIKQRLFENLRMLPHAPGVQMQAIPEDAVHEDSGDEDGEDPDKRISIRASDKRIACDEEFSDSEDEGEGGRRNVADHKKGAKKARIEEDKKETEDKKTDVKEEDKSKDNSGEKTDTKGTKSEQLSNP

CC1(C)C(=O)N(c2ccc(C#N)c(C(F)(F)F)c2)C(=S)N1c1ccc(C(=O)NCCCCCC(=O)NO)c(F)c1 showed a pIC50 [1] of 5.65, an AUC(0-t) [2] of 0.206 µM·h and a Tmax [3] of 30 min. For the same molecule, the pIC50 [4] was greater than 7.52, the pIC50 [5] was 5.74 and the bioavailability [6] was 82.1%. The Cmax [7] was 269 nM, the half-life [8] was 660 min and the Cmax [9] was 706 nM. It also gave a remaining at 0.5 h, 1 µM [10] of 29.1%, an AUC(0-t) [11] of 1.03 µM·h and a remaining at 0.5 h, 1 µM [12] of 21.9%. It also gave a Tmax [13] of 4.98 min, a half-life [14] of 205 min and a remaining at 0.5 h, 5 µM [15] of 46.1%. For the same molecule, the Tmax [16] was 60 min, the bioavailability [17] was 100% and the remaining at 0.5 h, 5 µM [18] was 97.6%. It also gave a Vd [19] of 10.3 L/kg, a Cmax [20] of 419 nM and a pIC50 [21] of 7.44. For the same molecule, the clearance [22] was 278 mL/min/kg, the pIC50 [23] was 5.54 and the half-life [24] was 25.6 min. The AUC(0-t) [25] was 0.846 µM·h.
